# The source made the active and inactive calls. The calls are words filed in the database; no cut-off is given here.
# Tests used:
# MDA-MB-435 [1] = test: Antiproliferative activity against human MDA-MB-435 cells; format: functional, cell-based
# Chorioallantoic membrane = test: Antiangiogenic activity in fertile leghorn chicken egg Chorioallantoic membrane assessed as inhibition of human VEGF-165/bFGF-induced angiogenesis after 48 hrs by CAM assay; format: functional, tissue-based; conditions: Gallus gallus
# SK-OV-3 [2] = test: Antiproliferative activity against human SKOV3 cells; format: functional, cell-based
# HeLa [3] = test: Antiproliferative activity against human HeLa cells expressing beta3-tubulin; format: functional, cell-based
# [4] = molecular target: Vascular endothelial growth factor receptor 2 (Homo sapiens, UniProt P35968); format: cell-based, U-251
# [5] = molecular target: Epidermal growth factor receptor (Homo sapiens, UniProt P00533); format: cell-based, A-431
# HeLa [6] = test: Antiproliferative activity against human HeLa cells; format: functional, cell-based
# SK-OV-3 [7] = test: Antiproliferative activity against human SKOV3 cells expressing MDR1/M-6-6; format: functional, cell-based
# [8] = molecular target: Platelet-derived growth factor receptor beta (Homo sapiens, UniProt P09619); test: Inhibition of PDGFRbeta in human SH-SY5Y cells by phosphotyrosine ELISA assay; format: cell-based
# MDA-MB-468 = test: Cytotoxicity against human triple negative MDA-MB-468 cells; format: functional, cell-based
# MDA-MB-435 [9] = test: Cytotoxicity against human MDA-MB-435 cells; format: functional, cell-based
# MCF7 [10] = test: Cytotoxicity against human ER-positive MCF7 cells; format: functional, cell-based
# MCF7 [11] = test: Cytotoxicity against human taxoid-resistant MCF7 cells; format: functional, cell-based
# HUVEC = test: Cytotoxicity against HUVEC; format: cell-based; conditions: Homo sapiens
# 4T1 [12] = test: Cytotoxicity against mouse triple negative 4T1 cells; format: functional, cell-based
# MDA-MB-231 = test: Cytotoxicity against human triple negative MDA-MB-231 cells; format: functional, cell-based
# in vivo = conditions: BALBc/J, mouse
# Mus musculus [13] = test: Toxicity in human MDA-MB-435 cells […] assessed as increase in body weight at 50 mg/kg; format: organism-based; set-up: dose 50 mg/kg; conditions: in vivo
# Mus musculus [14] = test: Toxicity in luciferase/GFP-tagged mouse 4T1 cells allografted in BALBc/J mouse assessed as body weight loss at 50 mg/kg twice weekly starting at day 7 and continuing to day 32; format: organism-based; set-up: dose 50 mg/kg; conditions: in vivo
# In short: (§1)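 750 4T1-Luc2/GFP cells (>98% GFP+) in PBS/1 mM EDTA implanted into fat pad #4 of 8 wk female BALB/c mice. MTD doses given twice weekly (docetaxel weekly), day 7 to day 32; DMSO/solutol-15/D5W vehicle. Calipers, ellipsoid volume; weights before each dose; 7-10 mice per group; lungs imaged fresh by fluorescence at day 33.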
# [15] = Growth inhibition of human MOLT4 cells by SRB assay; format: functional; conditions: MOLT-4
# Tubulin = Tubulin (Sus scrofa, UniProt P02554+P02550); test: Inhibition of pig brain tubulin polymerization by spectrophotometric analysis
# A-431 = test: Cytotoxicity against human A431 cells by SRB assay; format: functional, cell-based
# 4T1 [16] = test: Antitumor activity against luciferase/GFP-tagged mouse 4T1 cells allografted in BALBc/J mouse assessed as reduction in primary tumor growth at 50 mg/kg twice weekly starting at day 7 and continuing to day 32; format: functional, organism-based; set-up: dose 50 mg/kg; in short: as §1
# MDA-MB-435 [17] = test: Antitumor activity against human MDA-MB-435 cells […] assessed as decrease in tumor growth at 50 mg/kg relative to untreated control; format: functional, organism-based; set-up: dose 50 mg/kg
# HeLa [18] = test: Cell cycle arrest in human HeLa cells assessed as effect on accumulation at G1 phase at 40 to 50 nM after 18 hrs by flow cytometric analysis; format: functional, cell-based
# In short: (§2)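 HeLa cells allowed to adhere 24 h, then drug-treated (18 h per legend; harvest stated 24 h in methods). Stained with Krishan's reagent; DNA content measured by flow cytometry.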
# [19] = test system: MDA-MB-435 (Homo sapiens); test: Induction of apoptosis in human MDA-MB-435 cells assessed as PARP cleavage at 75 nM after 18 to 36 hrs by Western blot analysis
# MDA-MB-435 [20] = test: Antitumor activity against human MDA-MB-435 cells […] assessed as decrease in tumor vascular density at 50 mg/kg by CD31/PECAM-1 immunohistochemical staining; format: functional, organism-based; set-up: dose 50 mg/kg
# 4T1 [21] = test: Antitumor activity against luciferase/GFP-tagged mouse 4T1 cells allografted in BALBc/J mouse assessed as reduction in number of lung metastases at 50 mg/kg twice weekly starting at day 7 and continuing to day 32; format: functional, organism-based; set-up: dose 50 mg/kg; in short: as §1
# 4T1 [22] = test: Antitumor activity against luciferase/GFP-tagged mouse 4T1 cells allografted in BALBc/J mouse assessed as reduction in tumor size at 50 mg/kg twice weekly starting at day 7 and continuing to day 32; format: functional, organism-based; set-up: dose 50 mg/kg; in short: as §1
# [23] = test system: MDA-MB-435 (Homo sapiens); test: Induction of apoptosis in human MDA-MB-435 cells assessed as PARP cleavage at 75 nM after 18 hrs by Western blot analysis
# Tubulin (Sus scrofa) = Tubulin (Sus scrofa) (UniProt P02554+P02550); conditions: 5 uM
# HeLa [24] = test: Cell cycle arrest in human HeLa cells assessed as accumulation at G2/M phase at 40 to 50 nM after 18 hrs by flow cytometric analysis; format: functional, cell-based; in short: as §2
# HeLa [25] = test: Cell cycle arrest in human HeLa cells assessed as accumulation at G2/M phase after 18 hrs by flow cytometric analysis; format: functional, cell-based; in short: as §2
# 4T1 [26] = test: Antitumor activity against luciferase/GFP-tagged mouse 4T1 cells allografted in BALBc/J mouse assessed as reduction in primary tumor growth at 35 mg/kg twice weekly starting at day 7 and continuing to day 32; format: functional, organism-based; set-up: dose 35 mg/kg; in short: as §1
# Vascular endothelial growth factor receptor 2, sequence (P35968 whole entry): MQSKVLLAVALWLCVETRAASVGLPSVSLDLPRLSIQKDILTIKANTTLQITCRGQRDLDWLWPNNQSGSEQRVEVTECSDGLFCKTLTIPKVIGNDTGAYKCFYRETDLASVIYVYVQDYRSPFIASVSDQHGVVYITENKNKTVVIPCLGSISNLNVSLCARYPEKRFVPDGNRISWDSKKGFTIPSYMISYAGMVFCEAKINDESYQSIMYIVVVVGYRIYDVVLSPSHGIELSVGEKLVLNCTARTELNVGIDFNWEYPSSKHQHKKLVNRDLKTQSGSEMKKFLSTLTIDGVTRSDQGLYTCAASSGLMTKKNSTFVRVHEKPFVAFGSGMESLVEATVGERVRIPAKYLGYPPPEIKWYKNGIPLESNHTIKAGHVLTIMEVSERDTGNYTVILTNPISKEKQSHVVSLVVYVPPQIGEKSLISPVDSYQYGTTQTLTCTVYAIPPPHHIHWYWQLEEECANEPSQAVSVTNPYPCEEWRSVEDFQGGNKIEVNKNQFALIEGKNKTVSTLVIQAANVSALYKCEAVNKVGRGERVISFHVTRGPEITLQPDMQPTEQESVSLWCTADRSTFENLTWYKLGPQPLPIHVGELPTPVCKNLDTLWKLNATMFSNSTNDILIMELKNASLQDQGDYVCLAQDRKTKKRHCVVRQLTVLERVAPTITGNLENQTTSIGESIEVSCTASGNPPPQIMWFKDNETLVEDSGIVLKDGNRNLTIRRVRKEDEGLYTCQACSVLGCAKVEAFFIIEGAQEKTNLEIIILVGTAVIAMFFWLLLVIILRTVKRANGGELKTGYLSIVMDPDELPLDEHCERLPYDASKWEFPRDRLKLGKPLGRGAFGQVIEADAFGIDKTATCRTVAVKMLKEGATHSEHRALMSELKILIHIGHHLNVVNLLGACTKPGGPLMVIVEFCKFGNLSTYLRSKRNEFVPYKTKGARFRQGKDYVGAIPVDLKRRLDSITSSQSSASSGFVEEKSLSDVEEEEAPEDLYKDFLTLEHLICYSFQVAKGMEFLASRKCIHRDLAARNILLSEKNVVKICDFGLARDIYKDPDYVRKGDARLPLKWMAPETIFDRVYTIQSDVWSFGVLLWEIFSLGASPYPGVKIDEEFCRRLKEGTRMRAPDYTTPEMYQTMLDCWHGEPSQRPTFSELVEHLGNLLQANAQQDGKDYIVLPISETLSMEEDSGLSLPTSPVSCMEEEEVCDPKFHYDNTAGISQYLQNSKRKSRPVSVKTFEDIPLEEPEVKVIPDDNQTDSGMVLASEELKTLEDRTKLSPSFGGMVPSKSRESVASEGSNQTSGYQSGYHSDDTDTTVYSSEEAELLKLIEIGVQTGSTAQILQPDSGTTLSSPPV
# Epidermal growth factor receptor, sequence (P00533 whole entry): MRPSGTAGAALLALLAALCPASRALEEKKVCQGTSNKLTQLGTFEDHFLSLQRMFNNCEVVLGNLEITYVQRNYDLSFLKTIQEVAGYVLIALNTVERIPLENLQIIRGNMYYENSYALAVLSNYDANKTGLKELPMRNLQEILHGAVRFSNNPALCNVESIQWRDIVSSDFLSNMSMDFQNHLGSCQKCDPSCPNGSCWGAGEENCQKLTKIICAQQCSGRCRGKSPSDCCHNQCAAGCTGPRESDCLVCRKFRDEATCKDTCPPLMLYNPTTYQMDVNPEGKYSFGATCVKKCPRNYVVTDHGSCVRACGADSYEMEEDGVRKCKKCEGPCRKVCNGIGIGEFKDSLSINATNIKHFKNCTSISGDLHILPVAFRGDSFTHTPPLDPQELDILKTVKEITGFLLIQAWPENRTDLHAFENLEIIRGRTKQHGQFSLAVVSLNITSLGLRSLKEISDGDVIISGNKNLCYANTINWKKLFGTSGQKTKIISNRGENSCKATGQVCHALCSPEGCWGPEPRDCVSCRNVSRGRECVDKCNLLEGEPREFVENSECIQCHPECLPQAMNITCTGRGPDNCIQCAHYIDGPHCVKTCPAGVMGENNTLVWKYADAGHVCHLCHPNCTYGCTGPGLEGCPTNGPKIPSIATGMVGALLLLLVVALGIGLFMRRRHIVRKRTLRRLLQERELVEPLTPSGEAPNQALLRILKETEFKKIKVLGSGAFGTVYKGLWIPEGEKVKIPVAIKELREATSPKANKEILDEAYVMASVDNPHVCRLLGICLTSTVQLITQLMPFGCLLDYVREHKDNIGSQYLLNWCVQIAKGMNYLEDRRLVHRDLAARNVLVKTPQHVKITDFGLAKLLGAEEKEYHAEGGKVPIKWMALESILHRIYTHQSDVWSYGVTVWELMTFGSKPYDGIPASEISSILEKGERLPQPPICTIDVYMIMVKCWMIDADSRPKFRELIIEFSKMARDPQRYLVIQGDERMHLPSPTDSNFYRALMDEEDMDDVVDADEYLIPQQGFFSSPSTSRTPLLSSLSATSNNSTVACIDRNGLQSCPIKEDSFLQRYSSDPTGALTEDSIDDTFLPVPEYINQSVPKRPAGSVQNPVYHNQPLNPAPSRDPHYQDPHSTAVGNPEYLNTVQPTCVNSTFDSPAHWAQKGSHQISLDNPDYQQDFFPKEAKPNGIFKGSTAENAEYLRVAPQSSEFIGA
# Platelet-derived growth factor receptor beta, sequence (P09619 whole entry): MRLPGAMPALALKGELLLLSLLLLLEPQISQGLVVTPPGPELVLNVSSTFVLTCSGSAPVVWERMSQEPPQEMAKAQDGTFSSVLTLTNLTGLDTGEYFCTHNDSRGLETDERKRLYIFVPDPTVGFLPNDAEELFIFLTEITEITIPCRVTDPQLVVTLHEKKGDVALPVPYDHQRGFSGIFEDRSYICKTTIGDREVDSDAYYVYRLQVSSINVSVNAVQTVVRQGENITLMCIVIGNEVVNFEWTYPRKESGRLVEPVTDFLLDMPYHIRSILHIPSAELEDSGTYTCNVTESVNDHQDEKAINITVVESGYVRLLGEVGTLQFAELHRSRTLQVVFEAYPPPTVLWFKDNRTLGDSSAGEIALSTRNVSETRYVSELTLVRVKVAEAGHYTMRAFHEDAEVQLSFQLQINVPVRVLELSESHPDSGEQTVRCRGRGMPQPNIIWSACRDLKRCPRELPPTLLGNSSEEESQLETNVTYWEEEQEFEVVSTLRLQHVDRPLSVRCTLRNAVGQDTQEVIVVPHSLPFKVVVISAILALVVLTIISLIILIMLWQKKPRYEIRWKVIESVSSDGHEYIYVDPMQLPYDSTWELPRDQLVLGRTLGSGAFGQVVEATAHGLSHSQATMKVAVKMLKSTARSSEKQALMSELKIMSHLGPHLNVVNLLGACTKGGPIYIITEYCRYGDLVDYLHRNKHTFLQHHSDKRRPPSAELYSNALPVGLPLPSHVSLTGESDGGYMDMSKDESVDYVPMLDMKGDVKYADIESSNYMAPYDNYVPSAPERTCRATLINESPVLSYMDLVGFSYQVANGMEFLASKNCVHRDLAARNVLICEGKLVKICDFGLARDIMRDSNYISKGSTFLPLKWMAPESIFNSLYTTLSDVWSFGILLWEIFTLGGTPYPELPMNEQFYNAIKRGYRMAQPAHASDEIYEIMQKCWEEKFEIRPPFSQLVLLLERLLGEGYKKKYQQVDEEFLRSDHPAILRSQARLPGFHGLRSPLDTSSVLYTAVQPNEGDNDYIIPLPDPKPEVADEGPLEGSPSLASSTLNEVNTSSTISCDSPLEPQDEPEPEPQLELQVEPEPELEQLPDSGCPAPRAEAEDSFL
# Tubulin (Sus scrofa), sequence (P02550 whole entry, looked up): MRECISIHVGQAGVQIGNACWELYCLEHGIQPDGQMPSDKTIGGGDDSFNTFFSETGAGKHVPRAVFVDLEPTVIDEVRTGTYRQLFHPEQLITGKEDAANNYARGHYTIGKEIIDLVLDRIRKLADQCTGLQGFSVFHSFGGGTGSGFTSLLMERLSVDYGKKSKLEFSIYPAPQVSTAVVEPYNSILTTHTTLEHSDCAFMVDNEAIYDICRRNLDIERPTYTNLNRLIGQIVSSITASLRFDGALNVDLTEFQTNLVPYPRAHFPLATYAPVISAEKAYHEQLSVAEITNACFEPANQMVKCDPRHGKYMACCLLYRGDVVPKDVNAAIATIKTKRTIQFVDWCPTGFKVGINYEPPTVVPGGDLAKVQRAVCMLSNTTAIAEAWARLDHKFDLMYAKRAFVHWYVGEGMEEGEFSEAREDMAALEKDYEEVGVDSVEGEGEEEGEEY
# Tubulin (Sus scrofa), sequence (P02554 whole entry, looked up): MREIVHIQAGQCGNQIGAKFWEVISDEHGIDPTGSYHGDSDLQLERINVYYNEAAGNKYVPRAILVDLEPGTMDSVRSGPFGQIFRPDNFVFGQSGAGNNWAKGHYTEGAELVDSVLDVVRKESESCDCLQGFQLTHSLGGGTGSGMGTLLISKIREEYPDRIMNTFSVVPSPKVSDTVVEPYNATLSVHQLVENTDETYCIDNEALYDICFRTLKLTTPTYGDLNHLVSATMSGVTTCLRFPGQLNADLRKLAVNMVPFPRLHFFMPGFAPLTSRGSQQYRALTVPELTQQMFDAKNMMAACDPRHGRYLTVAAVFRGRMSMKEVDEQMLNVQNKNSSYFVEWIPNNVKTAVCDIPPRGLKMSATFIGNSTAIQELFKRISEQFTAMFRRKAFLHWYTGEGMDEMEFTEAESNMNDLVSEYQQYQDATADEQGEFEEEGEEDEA
smiles,measurement,setting,value
CCN(c1ccc(OC)cc1)c1nc(C)nc2oc(C)cc12,IC50,MDA-MB-435 [1],137 nM
same,IC50,Chorioallantoic membrane,19200 nM
same,IC50,SK-OV-3 [2],228 nM
same,IC50,HeLa [3],206 nM
same,IC50,[4],10.6 nM
same,IC50,[5],70.7 nM
same,IC50,HeLa [6],167 nM
same,IC50,SK-OV-3 [7],270 nM
same,IC50,[8],27.1 nM
CCN(CC)CCNC(=O)c1c(C)[nH]c(/C=C2\C(=O)Nc3ccc(F)cc32)c1C [SUNITINIB],IC50,MDA-MB-468,6.1 nM
same,IC50,MDA-MB-435 [9],9.7 nM
same,IC50,MCF7 [10],27.1 nM
same,IC50,MCF7 [11],29.3 nM
same,IC50,HUVEC,11.8 nM
same,IC50,4T1 [12],16 nM
same,IC50,MDA-MB-231,22.3 nM
CCCCN(c1ccc(OC)cc1)c1nc(C)nc2oc(C)cc12,IC50,MDA-MB-435 [1],> 10000 nM
same,IC50,Chorioallantoic membrane,32600 nM
same,IC50,SK-OV-3 [2],> 10000 nM
same,IC50,HeLa [3],> 10000 nM
same,IC50,[4],34.4 nM
same,IC50,[5],340 nM
same,IC50,HeLa [6],> 10000 nM
same,IC50,SK-OV-3 [7],> 10000 nM
same,IC50,[8],56.5 nM
CCCN(c1ccc(OC)cc1)c1nc(C)nc2oc(C)cc12,IC50,MDA-MB-435 [1],1400 nM
same,IC50,Chorioallantoic membrane,16700 nM
same,IC50,SK-OV-3 [2],1600 nM
same,IC50,HeLa [3],1500 nM
same,IC50,[4],8.5 nM
same,IC50,HeLa [6],1240 nM
same,IC50,SK-OV-3 [7],3400 nM
same,IC50,[8],29.9 nM
Cc1nc(Nc2ccccc2)c2cc(C)oc2n1,IC50,[5],113 nM
Cc1nc(Nc2cccc3[nH]ccc23)c2cc(C)oc2n1,IC50,Chorioallantoic membrane,22600 nM
same,IC50,[4],102 nM
same,IC50,[5],90.2 nM
same,IC50,[8],28.3 nM
COc1ccc(Nc2nc(C)nc3oc(C)cc23)cc1,IC50,[4],43.1 nM
same,IC50,[5],42.2 nM
same,IC50,[8],63.5 nM
Cc1nc(Nc2ccc(Cl)cc2)c2cc(C)oc2n1,IC50,[4],70.2 nM
same,IC50,[5],102 nM
COc1ccc(N(C)c2nc(C)nc3oc(C)cc23)cc1.Cl,IC50,MDA-MB-468,7.1 nM
same,IC50,MDA-MB-435 [1],47 nM
same,IC50,HeLa [3],44.7 nM
same,IC50,MCF7 [10],138 nM
same,IC50,MCF7 [11],130 nM
same,MTD,in vivo,50 mg/kg
same,IC50,HUVEC,172 nM
same,IC50,HeLa [6],40.6 nM
same,Activity,Mus musculus [13],Non-toxic
same,IC50,4T1 [12],97.9 nM
same,Activity,Mus musculus [14],Non-toxic
same,IC50,MDA-MB-231,148 nM
CC(=O)O[C@H]1C(=O)[C@@]2(C)[C@H]([C@H](OC(=O)c3ccccc3)[C@]3(O)C[C@H](OC(=O)[C@H](O)[C@@H](NC(=O)c4ccccc4)c4ccccc4)C(C)=C1C3(C)C)[C@]1(OC(C)=O)CO[C@@H]1C[C@@H]2O [PACLITAXEL],IC50,MDA-MB-435 [1],1.93 nM
Cc1nc(Nc2cccc3ccccc23)c2cc(C)oc2n1,IC50,[4],32.2 nM
same,IC50,[5],145 nM
COc1ccc(N(C)c2nc(C)nc3oc(C)cc23)cc1 [listing 1 of 2 here],GI50,[15],67.9 nM
same,IC50,Tubulin,1900 nM
C#Cc1cccc(Nc2nc(C)nc3oc(C)cc23)c1,IC50,Chorioallantoic membrane,18200 nM
same,IC50,[4],76.3 nM
same,IC50,[5],30 nM
same,IC50,[8],16.2 nM
Cc1nc(Nc2ccc(F)c(Cl)c2)c2cc(C)oc2n1,IC50,[4],58.2 nM
same,IC50,[5],30.2 nM
COc1ccc(N(c2nc(C)nc3oc(C)cc23)C(C)C)cc1,IC50,MDA-MB-435 [1],3000 nM
same,IC50,Chorioallantoic membrane,18900 nM
same,IC50,SK-OV-3 [2],3800 nM
same,IC50,HeLa [3],4070 nM
same,IC50,[4],15.6 nM
same,IC50,[5],84.4 nM
same,IC50,HeLa [6],2900 nM
same,IC50,SK-OV-3 [7],7400 nM
same,IC50,[8],23.1 nM
COc1cccc2c1C(=O)c1c(O)c3c(c(O)c1C2=O)C[C@@](O)(C(=O)CO)C[C@@H]3O[C@H]1C[C@H](N)[C@H](O)[C@H](C)O1 [DOXORUBICIN],IC50,A-431,1.35 nM
COc1ccc(N(C)c2nc(C)nc3oc(C)cc23)cc1 [listing 2 of 2 here],inhibition,4T1 [16],Active
same,inhibition,MDA-MB-435 [17],Active
same,Activity,HeLa [18],inactive
same,Activity,[19],Active
same,Activity,MDA-MB-435 [20],Active
same,inhibition,4T1 [21],Active
same,inhibition,4T1 [22],Active
same,Activity,[23],Active
same,inhibition,Tubulin (Sus scrofa),86%
same,Activity,HeLa [24],Active
same,inhibition,HeLa [25],Dose-dependent effect
CC(=O)O[C@@]12CO[C@@H]1C[C@H](O)[C@@]1(C)C(=O)[C@H](O)C3=C(C)[C@@H](OC(=O)[C@H](O)[C@@H](NC(=O)OC(C)(C)C)c4ccccc4)C[C@@](O)([C@@H](OC(=O)c4ccccc4)[C@H]21)C3(C)C.O.O.O [DOCETAXEL],IC50,MDA-MB-468,69.1 nM
same,IC50,MDA-MB-435 [9],2.7 nM
same,IC50,MCF7 [10],59.3 nM
same,IC50,MCF7 [11],> 1000 nM
same,MTD,in vivo,35 mg/kg
same,IC50,HUVEC,56.7 nM
same,IC50,4T1 [12],63.4 nM
same,inhibition,4T1 [26],Active
same,IC50,MDA-MB-231,16 nM
CS(=O)(=O)CCNCc1ccc(-c2ccc3ncnc(Nc4ccc(OCc5cccc(F)c5)c(Cl)c4)c3c2)o1 [LAPATINIB],IC50,MDA-MB-468,83.2 nM
same,IC50,MDA-MB-435 [9],29.7 nM
same,IC50,MCF7 [10],64.9 nM
same,IC50,4T1 [12],10.4 nM
same,IC50,MDA-MB-231,20 nM
Cc1nc(Nc2ccc(C(F)(F)F)cc2)c2cc(C)oc2n1,IC50,[4],66.2 nM
same,IC50,[5],122 nM
same,IC50,[8],66.1 nM

# Reference: ChEMBL document CHEMBL3297731, “The design and discovery of water soluble 4-substituted-2,6-dimethylfuro[2,3-d]pyrimidines as multitargeted receptor tyrosine kinase inhibitors and microtubule targeting antitumor agents” (Bioorg Med Chem, 2014)
